Assay results taken from ChEMBL document CHEMBL4513216, “Probing the Open Global Health Chemical Diversity Library for Multistage-Active Starting Points for Next-Generation Antimalarials” (ACS Infect Dis, 2020).

test: Toxicity liver stage against HepG2, at 10uM; format: cell-based; parameters: test concentration 10 uM, cell line HepG2-A16-CD81EGFP; settings: human, HepG2-A16-CD81EGFP cells; read-out: INHIBITION
How it was run: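 Uninfected HepG2-A16-CD81EGFP cells, 3 × 10^3 per well, 1536-well, plated on prespotted compound at 10 μM final, parasite-free screening media added to match infected plates; puromycin 10 μM positive, DMSO 0.5% negative; run in parallel with 48 h PbLuc assay at 37 °C, 5% CO2; viability by CellTiter-Glo luminescence, normalized to controls.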

Compound | cytotoxicity at 10 µM [%]
CCN1CC(COc2ccc(OC)cc2)Oc2ccncc2S1(=O)=O (stereo not drawn) | -7.6
Cc1nc(C2CCCNC2)cc(N2CCc3nc(N)sc3C2)n1 (stereo not drawn) | -47.4
CC(C)c1ccc(CN2CCCC3(CC2)CN(C)C(=O)O3)cc1 (stereo not drawn) | -3.44
CC(C)(CN)NS(=O)(=O)c1c(F)cccc1F | -8.89
COC(=O)C(C)(C)NC(=O)c1cc2sc(N(C)C)nc2s1 | -20.5
NC(=O)CCNCc1c(Cl)cccc1N1CCCC1 | 8.15
CC1(C)CN(C(=O)Nc2ccc(Cn3cccn3)cc2)CCO1 | 45.1
Cc1cc(C)c(CNC(=O)N2CCCC2c2ccccc2)c(=O)[nH]1 (stereo not drawn) | -0.818
Cc1ccccc1CNc1ccccc1OCC(=O)N1CCOCC1 | -2.38
CC(=O)NCc1ccc(S(=O)(=O)NC(=O)c2ccc3c(c2)COC3)cc1 | 6.42
c1cnn(CCNCc2csc(-c3ccc4c(c3)OCO4)n2)c1 | 4.12
Cc1ccc(C)c2c(O)cc(CNCC(N)=O)nc12 | -3.35
Cc1cc(C)n(CC2(CNC(=O)C(c3ccccc3C)N(C)C)CC2)n1 (stereo not drawn) | 1.79
CN(C(=O)c1ccc(-n2ncc(C#N)c2N)cc1)C1CCCC1 | -5.1
CCCS(=O)(=O)NC(=O)c1ccc(CC)o1 | -8.37
O=C(O)C1(Cc2cccc(-c3cccs3)c2)CCCNC1 (stereo not drawn) | 4.43
CCc1cc(NCCc2cc(F)cc(F)c2)n2nccc2n1 | 19.5
CCc1c(C)nc(C)nc1N1C[C@@H](CN(C)CCN(C)C)[C@@H](CO)C1 | -2.07
Cc1ccc(CC(=O)N2CC[C@@H]3NC(=O)CC[C@@H]32)cc1 | 1.49
COc1nc2ccccc2cc1CN1CCC(CNS(C)(=O)=O)C1 (stereo not drawn) | -2.7
CCCn1cnnc1CNC1CCSC1 (stereo not drawn) | -1.1
CC(c1ccccc1Cl)N(C(=O)CSCC(N)=O)C1CC1 (stereo not drawn) | -36.3
O=C(COC1CCCC1)N1CC[C@H]2OCC[C@@]2(COCC2CC2)C1 | 1.52

Compound | cytotoxicity at 10 µM [%]
CC(C(=O)Nc1cccc(N2CCCCC2)c1)n1cncn1 (stereo not drawn) | -7.3
CCC(C(=O)NCc1cc(N2CCOCC2)ncn1)n1cccn1 (stereo not drawn) | 1.44
Cc1cnn(CC2CCCN2CC(=O)Nc2cc(C)on2)c1 (stereo not drawn) | -26.7
CC(C)CN1CC(c2nc(-c3ccc(F)cc3)c[nH]2)CC1=O (stereo not drawn) | 6.8
Cn1nc(CO)c2c1CCN(c1ncnc3c1CCNCC3)C2 | 0.549
COCCN1CCC(NC(=O)Nc2cccc(F)c2)C1 (stereo not drawn) | -0.898
Cc1nonc1CN(C)Cc1c[nH]nc1-c1ccc(F)cc1F | 11.9
CCNC(=O)N1CCC(NC(=O)NCCc2cc(F)cc(F)c2)C1 (stereo not drawn) | -43.4
CCn1cnnc1CNC(=O)NCC(C)(CC)N1CCOCC1 (stereo not drawn) | -10.3
CC(NC(=O)N1CCN(c2ccccc2)CC1)c1nncn1C (stereo not drawn) | 2.36
CC(CO)NC(=O)c1ccc(NCc2ccccc2)cc1 (stereo not drawn) | -6.63
Cc1nc(O)cc(CN2CC=C(c3cnn(C(C)(C)C)c3)CC2)n1 | -7.17
CN1C(=O)CC(c2cnn(C)c2)C12CCN(C(=O)C1CC=CC1)CC2 (stereo not drawn) | 5.84
Cc1cnn(-c2ccc(S(=O)(=O)N(C)CC(F)F)cc2F)c1 | 9.75
CCn1ccnc1CN1CCN(CCOc2ccc(C#N)cc2)CC1 | -3.75
Cc1nccc(C2CCCN(C(=O)c3cncnc3)C2)n1 (stereo not drawn) | 4.1
Cc1cc(C(=O)O)cc(S(=O)(=O)Nc2ccc3c(c2)OCCCO3)c1C | -4.72
O=C(c1cc2c([nH]c1=O)CCC2)N1CCCC1c1ccccn1 (stereo not drawn) | -3.18
Cc1nnc(NC(=O)NCc2ccc(C)n2C)s1 | -2.08
COCCN(Cc1ccccn1)C(=O)CC1OCCc2ccsc21 (stereo not drawn) | -39
Cc1ccc(CN2CCC3(CCCC(=O)N3)CC2)s1 | -3.45
CCc1cc(C(F)(F)F)n2nc(C3CCCN3C(=O)COC)cc2n1 (stereo not drawn) | 3.01
CNC(=O)C1(c2cnccn2)CCCN1C(=O)c1ccccc1F (stereo not drawn) | -17.1

Compound | cytotoxicity at 10 µM [%]
CCc1ncc2c(n1)CN(CC(=O)Nc1cc(C)no1)CC2 | -16.9
O=C(CN1C(=O)CCC1=O)N1Cc2cncnc2C1 | -8.33
O=C(Cc1ccc(F)cc1F)NCC(=O)Nc1ccccn1 | 3.24
Cn1cc(C(=O)NCCC(=O)N2CCCCC2)c(-c2cccnc2)n1 | -5.93
CN(C)C(=O)CNC(=O)c1ccc2ccc(N(C)CC3CC3)n2c1 | 1.11
Cc1ccccc1C(=O)N1C[C@@H]2OCCN(c3ncccn3)[C@@H]2C1 | 29.5
Cc1cc(C(=O)N2CCn3cc(CN4CCN(C)CC4)nc3C2)no1 | -74.7
COCCOc1ccc(C(=O)N[C@@H]2CNCCC[C@H]2O)cc1 | 4.67
Cc1nc(CN(C)Cc2nc(-c3ccccc3)no2)co1 | -1.86
Cc1nc2c(c(N3CCC(CCn4cccn4)CC3)n1)CCNCC2 | 4.3
O=C(NCCC(=O)N1CCCC1)C(OC1CCCC1)c1ccccc1 (stereo not drawn) | -4.36
COCC1(C(=O)N[C@H]2CN(c3nnc(C)s3)C[C@@H]2C2CC2)CCC1 | -129
CCN(CC)c1ccc(CNC(=O)c2cccc(C)n2)cn1 | 9.47
CC(C)NC(=O)C1Cc2nc(-c3ccsc3)sc2N1CC1CC1 (stereo not drawn) | 6.61
COc1c(C2CCCN2C(=O)c2cscn2)c(C)nn1C (stereo not drawn) | 5.77
COCCN1CCC(C)(c2cc(O)[nH]n2)CC1 | 2.02
O=C(Cn1cncn1)NCC1(O)CCCc2ccccc21 (stereo not drawn) | -54.8
CCN(CC)C(=O)c1ccn(COc2ccccc2)n1 | -0.911
Cc1cnn(CC(C)NCc2ccc(OCc3nccn3C)cc2)c1 (stereo not drawn) | -10.7
Cc1cccc(C)c1NC(=O)CNC(C)Cc1ccsc1 (stereo not drawn) | -6.12
COc1cc(C)cc(C(C(=O)O)N(C)Cc2ccon2)c1OC (stereo not drawn) | -3.41
COc1cccc([C@@H]2CCN(Cc3ccc4ccccc4n3)C[C@H]2O)c1 | -16.5
Cc1cc(N2CCC3(CCCN(CCO)C3=O)C2)nc(C)c1C#N (stereo not drawn) | 7.41

Compound | cytotoxicity at 10 µM [%]
COc1ccc2nnc(CCC(=O)Nc3nc(C)c(C)s3)n2n1 | -3.18
CC(=O)N(Cc1ncc(C(C)C)o1)C1CCN(CCC#N)C1 (stereo not drawn) | -6.39
N#Cc1ccccc1CN1CCC2(CC1)CC(c1ccccc1)C(=O)N2 (stereo not drawn) | -44.8
COc1ccnc(NC(=O)c2cnccn2)c1 | 7.97
CC(NC(=O)Nc1nccs1)c1ccncc1 (stereo not drawn) | -9.98
Cc1nc(N)ccc1CC1COc2ccccc2C1 (stereo not drawn) | 3.79
CC(=O)N1CCC(C(=O)N2CCCC(Cc3cccc(C)n3)C2)CC1 (stereo not drawn) | -18.6
CC(C)=CCN1C[C@@H]2CC[C@H]1CN(CCC(=O)NCc1ccco1)C2 | -3.08
Cc1cc(Nc2ccc3c(c2)CC(=O)N3)nc(C2CC2)n1 | 0.658
CCC(C)Nc1ccc(-c2nc(-c3cccc(OC)c3OC)no2)cn1 (stereo not drawn) | 24.8
Cc1ccccc1N1CC2(CCCCN2CC2CC2)CC1=O (stereo not drawn) | 10.4
CN1CC(C(=O)NCCc2ccc(F)c(Br)c2)CC1=O (stereo not drawn) | 3.57
Cc1ccc(CN2Cc3c(cnn3C)C(COCC3CC3)C2)s1 (stereo not drawn) | 3.91
CC(C#N)CSc1ccccc1NCC(=O)Nc1ccc(F)cc1 (stereo not drawn) | 8.19
CC1CCN(C(=O)Cn2nc(Br)nc2Br)CC1 | -1.8
CC(OCc1ccccc1)C(=O)NCc1ccc(N(C)C)cc1 (stereo not drawn) | -12
Cc1nccc([C@H]2C[C@@H]3CCN(S(C)(=O)=O)C[C@H]3O2)n1 | -0.522
CCc1nccn1C1CCCN(C(=O)c2ccoc2C)C1 (stereo not drawn) | -28
COc1ccccc1CCN(C)C(C)c1nc(-c2cccnc2)no1 (stereo not drawn) | -2.04
CCc1nccc(CN2CCC(CNC(=O)C3CCC(C)CC3)C2)n1 (stereo not drawn) | -4.51
COc1cc(C(F)(F)F)sc1C(=O)O | -3.29
CCn1cnnc1C1CCN(C(=O)c2cnc(C3CC3)s2)CC1 | -7.59
COc1cc(N2CCC3(CCN(Cc4csc(C)n4)C3=O)C2)ncn1 (stereo not drawn) | -104

Compound | cytotoxicity at 10 µM [%]
CC(C)N1CCC(Nc2ccn(C)n2)C1=O (stereo not drawn) | -0.794
Cc1cc(C)n(CC(=O)N2CCCC(c3cc4cccnc4[nH]3)C2)n1 (stereo not drawn) | 8.3
COCc1nccc(C2CCCN(Cc3ccccc3C#N)C2)n1 (stereo not drawn) | 6.05
Cc1cc(NC(=O)NCC(C)N2CCOCC2)n(C)n1 (stereo not drawn) | -18.3
O=C(N1CCCC1)N1CCC2(CCN(Cc3ccccn3)C2=O)C1 (stereo not drawn) | 3.2
COc1ccc(F)cc1C(C)NC(=O)c1nnc(C)s1 (stereo not drawn) | -0.213
Cc1cnn(CC2CCCCN2C(=O)c2ccc(C#N)c(C)n2)c1 (stereo not drawn) | -1.18
O=C(c1ccncn1)N1CCO[C@H]2[C@@H](OCc3cccnc3)CC[C@@H]21 | -7.69
CNC(=O)CN(C)S(=O)(=O)c1c(Br)cc2[nH]c(=O)oc2c1Cl | 1.36
Cc1ccc(C(=O)N2CCN(c3ncnc4nc(N)ccc34)CC2)o1 | 7.55
CCC(Nc1nccc(C2CCCC2)n1)c1ccccn1 (stereo not drawn) | -126
O=C(CN1CC(n2cccn2)C1)NCCCN1CCCC1=O | -29.9
COCC1CCN(c2nc(C(C)(C)C)nc3c2cnn3C)C1 (stereo not drawn) | -8.44
Cc1nc(N2CCN(S(C)(=O)=O)CC2)cc(-n2cnc(C)c2C)n1 | -5.83
CC(C)(C)c1oc(C(N)=O)cc1CN1CCCCC1CN1CCOCC1 (stereo not drawn) | -11.2
CC(C(=O)NC(C)(C)C)S(=O)(=O)Cc1noc(C(C)(C)C)n1 (stereo not drawn) | -10.8
Cc1cc(CSC2CCCN(c3cnn(C)c3)C2=O)no1 (stereo not drawn) | 29.7
CC(C)c1cc(C(=O)N2Cc3ccccc3CC2C(=O)O)nn1C (stereo not drawn) | 7.97
CC(C)(C(=O)NCC(N)=O)c1ccccc1F | -5.33
CCN1CC2(CC1=O)CN(C(=O)NC(C)C)CCN(C(=O)C(C)C)C2 (stereo not drawn) | 0.508
CCN(CC)CCNC(=O)c1ccc(Cl)c(NS(C)(=O)=O)c1 | 5.53
